This note sets out measurements from ChEMBL document CHEMBL1137162, “The development of novel inhibitors of tumor necrosis factor-alpha (TNF-alpha) production based on substituted [5,5]-bicyclic pyrazolones” (Bioorg Med Chem Lett, 2004).

In the first assay the test system is Rattus norvegicus. Kind of assay: Percent reduction in joint damage as compared to the control at 25 mg/Kg. In kind it is functional. In short, it runs like this:
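Rat iodoacetate osteoarthritis model; groups of 15 animals dosed orally BID (~every 12 h) for 7 days at 25 mg/kg or vehicle (2.5 mL/kg). Sacrifice on day 22; left joint disarticulated, fixed in 10% formalin 24–48 h, tibial cartilage surface imaged by image analysis. Joint damage expressed as % reduction versus vehicle; significance at P < 0.05.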
`COCC(C)Nc1nccc(-c2c(-c3ccc(F)cc3)c(=O)n3n2CC(OC)C3)n1` (racemic) came in with a Reduction of 28%.
The same measure, in the same setting: the result for `C[C@H](Nc1nccc(-c2c(-c3ccc(F)cc3)c(=O)n3n2CC2(C3)OCCO2)n1)C(C)(C)O` reads 18%; that for `COC[C@H](C)Nc1nccc(-c2c(-c3ccc(F)cc3)c(=O)n3n2CC2(C3)OCCO2)n1`, 17%.
Same read-out and setting: for `C[C@H](Nc1nccc(-c2c(-c3ccc(F)cc3)c(=O)n3n2CC2(C3)OCCO2)n1)c1ccccc1` the value was 27%.

The test system of the next assay is THP-1. Kind of assay: inhibitory potency against human Tumor necrosis factor, alpha production in THP-1cells. The class given is functional, cell-based. In short, it runs like this:
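Human monocytic THP-1 cells (2.0 × 10^5/well), duplicate cultures, preincubated 15 min with or without inhibitor over a concentration range, then stimulated with LPS (2 μg/mL). TNF-α released measured by ELISA 4 h after stimulation; cell viability after the 4 h incubation checked by MTS assay.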
The term IC50 denotes the concentration that gives 50% inhibition. Read a high IC50 as a need for much substance. `O=c1c(-c2ccc(F)cc2)c(-c2ccnc(Oc3ccccc3)n2)n2n1CC1(C2)OCCO1` showed an IC50 of 38 nM. This counts as double-digit nanomolar.
On the same count and under the same terms, for `O=c1c(-c2ccc(F)cc2)c(-c2ccnc(NCc3ccncc3)n2)n2n1CC1(C2)OCCO1` the value was 1000 nM.
As to `O=c1c(-c2ccc(F)cc2)c(-c2ccnc(NCc3ccccc3F)n2)n2n1CC1(C2)OCCO1`, the IC50 turned out to be 8 nM.
Compound `O=c1c(-c2ccc(F)cc2)c(-c2ccnc(NCc3ccc(F)cc3)n2)n2n1CC1(C2)OCCO1` yielded an IC50 of 290 nM.
`COCC(C)Nc1nccc(-c2c(-c3ccc(F)cc3)c(=O)n3n2CC(OC)C3)n1` (single isomer, unassigned) gave an IC50 of 20 nM.
Regarding `Cc1cccc(CNc2nccc(-c3c(-c4ccc(F)cc4)c(=O)n4n3CC3(C4)OCCO3)n2)c1`, the midpoint of inhibition, the IC50, lay at 40 nM.
The same measure, in the same setting: for `Cc1ccc(CNc2nccc(-c3c(-c4ccc(F)cc4)c(=O)n4n3CC3(C4)OCCO3)n2)cc1` the value was 293 nM; for `C[C@H](Nc1nccc(-c2c(-c3ccc(F)cc3)c(=O)n3n2CC2(C3)OCCCO2)n1)c1ccccc1`, 12 nM.
The same measure, in the same setting: the result for `O=c1c(-c2ccc(F)cc2)c(-c2ccnc(Oc3ccccc3)n2)n2n1CC1(C2)OCCCO1` reads 69 nM.
The compound `Nc1ccccc1CNc1nccc(-c2c(-c3ccc(F)cc3)c(=O)n3n2CC2(C3)OCCO2)n1` showed an IC50 of 101 nM. The IC50 values of the last two compounds are within 1.5-fold of each other.
`O=c1c(-c2ccc(F)cc2)c(-c2ccnc(Oc3ccccc3)n2)n2n1CC(N1CCCC1)C2` (stereo not drawn) yielded an IC50 of 327 nM.
On the same count and under the same terms, for `CN(C)C1Cn2c(-c3ccnc(Oc4ccccc4)n3)c(-c3ccc(F)cc3)c(=O)n2C1` (stereo not drawn) the value was 177 nM; for `COCC(C)Nc1nccc(-c2c(-c3ccc(F)cc3)c(=O)n3n2CC(OC)C3)n1` (racemic), 15 nM.
On to `O=c1c(-c2ccc(F)cc2)c(-c2ccnc(NCc3cccnc3)n2)n2n1CC1(C2)OCCO1`, for which the IC50 came out at 427 nM.
On the same count and under the same terms, the result for `O=c1c(-c2ccc(F)cc2)c(-c2ccnc(NCc3ccccc3C(F)(F)F)n2)n2n1CC1(C2)OCCO1` reads 17 nM; that for `C[C@H](Nc1nccc(-c2c(-c3ccc(F)cc3)c(=O)n3n2CC2(C3)OCCO2)n1)C(C)(C)O`, 9 nM.
Still for that read-out and setting: for `O=c1c(-c2ccc(F)cc2)c(-c2ccnc(NCc3ccccc3)n2)n2n1CC1(C2)OCCCO1` the value was 31 nM; for `O=c1c(-c2ccc(F)cc2)c(-c2ccnc(NCc3ccc(F)cc3)n2)n2n1CC1(C2)OCCCO1`, 630 nM; for `O=c1c(-c2ccc(F)cc2)c(-c2ccnc(NCc3cccc(F)c3)n2)n2n1CC1(C2)OCCO1`, 13 nM.
In turn, `Nc1ccc(CNc2nccc(-c3c(-c4ccc(F)cc4)c(=O)n4n3CC3(C4)OCCO3)n2)cc1` displayed an IC50 of 161 nM.
Still for that read-out and setting: for `Cc1ccccc1CNc1nccc(-c2c(-c3ccc(F)cc3)c(=O)n3n2CC2(C3)OCCO2)n1` the value was 19 nM.
`O=c1c(-c2ccc(F)cc2)c(-c2ccnc(Oc3ccccc3)n2)n2n1CC(N1CCNCC1)C2` (stereo not drawn) gave a concentration for half-maximal inhibition (IC50) of 500 nM.
Same read-out and setting: the result for `COC[C@H](C)Nc1nccc(-c2c(-c3ccc(F)cc3)c(=O)n3n2CC2(C3)OCCCO2)n1` reads 36 nM; that for `O=c1c(-c2ccc(F)cc2)c(-c2ccnc(Oc3ccccc3)n2)n2n1CC(N1CCCCC1)C2` (stereo not drawn), 297 nM.
Still for that read-out and setting: the result for `COC[C@H](C)Nc1nccc(-c2c(-c3ccc(F)cc3)c(=O)n3n2CC2(C3)OCCO2)n1` reads 36 nM.
On the same count and under the same terms, for `O=c1c(-c2ccc(F)cc2)c(-c2ccnc(NCc3ccccn3)n2)n2n1CC1(C2)OCCO1` the value was 148 nM; for `O=c1c(-c2ccc(F)cc2)c(-c2ccnc(Oc3ccccc3)n2)n2n1CC(N1CCOCC1)C2` (stereo not drawn), 313 nM; for `C[C@@H](Nc1nccc(-c2c(-c3ccc(F)cc3)c(=O)n3n2CC(O)C3)n1)c1ccccc1` (stereo partly drawn), 5 nM.
In turn, `O=c1c(-c2ccc(F)cc2)c(-c2ccnc(NCc3ccccc3)n2)n2n1CC1(C2)OCCO1` showed an IC50 of 11 nM.
Same read-out and setting: for `COC[C@H](C)Nc1nccc(-c2c(-c3ccc(F)cc3)c(=O)n3n2CC(OC)C3)n1` (stereo partly drawn) the value was 13 nM.
`C[C@H](Nc1nccc(-c2c(-c3ccc(F)cc3)c(=O)n3n2CC2(C3)OCCO2)n1)c1ccccc1` displayed an IC50 of 2 nM.
Still for that read-out and setting: the result for `O=c1c(-c2ccc(F)cc2)c(-c2ccnc(NCc3ccc(C(F)(F)F)cc3)n2)n2n1CC1(C2)OCCO1` reads 1000 nM.
The same measure, in the same setting: the result for `O=c1c(-c2ccc(F)cc2)c(-c2ccnc(NCc3cccc(C(F)(F)F)c3)n2)n2n1CC1(C2)OCCO1` reads 197 nM.
`COC(=O)OC1Cn2c(-c3ccnc(Oc4ccccc4)n3)c(-c3ccc(F)cc3)c(=O)n2C1` (stereo not drawn) yielded an IC50 of 181 nM.
